Source: ChEMBL document CHEMBL1138621, “Inhibition of tRNA-dependent ligase MurM from Streptococcus pneumoniae by phosphonate and sulfonamide inhibitors” (Bioorg Med Chem, 2009)
Activity calls are given as the source filed them. The calls are words filed in the database; no cut-off is given here.

How the values were obtained:
[1] = Inhibition of penicillin-resistant Streptococcus pneumoniae 159 recombinant MurM by liquid scintillation counting
Streptococcus pneumoniae [2] = test: Inhibition of penicillin-resistant Streptococcus pneumoniae 159 recombinant MurM at 1 mM by liquid scintillation counting
Streptococcus pneumoniae [3] = test: Antibacterial activity against penicillin- resistant Streptococcus pneumoniae 159 at 1 mM by NCCLS method; format: functional, organism-based
In short: (§1)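 Growth inhibition in liquid culture per NCCLS protocol, compounds at 1–5 mM final concentration; strains tested: S. pneumoniae 159 and pn16, S. aureus MRSA and MSSA, E. faecalis, M. flavus, E. coli.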

Staphylococcus aureus [4] = test: Antimicrobial activity against methicillin-resistant Staphylococcus aureus expressing femABX gene at 1 to 5 mM by NCCLS method; format: functional, organism-based; in short: as §1
Staphylococcus aureus [5] = test: Antimicrobial activity against methicillin-susceptible Staphylococcus aureus expressing femABX gene at 1 to 5 mM by NCCLS method; format: functional, organism-based; in short: as §1
Enterococcus faecalis = test: Antimicrobial activity against Enterococcus faecalis expressing femABX gene at 1 to 5 mM by NCCLS method; format: functional, organism-based; in short: as §1
Micrococcus flavus = test: Antimicrobial activity against Micrococcus flavus expressing femABX gene at 1 to 5 mM by NCCLS method; format: functional, organism-based; in short: as §1
[6] = target: T1, Alanine--tRNA ligase (Streptococcus pneumoniae serotype 4 (strain ATCC BAA-334 / TIGR4)) (UniProt Q97Q48); test: Inhibition of Streptococcus pneumoniae alanyl tRNA synthetase expressed in Escherichia coli BL21 (DE3) assessed as formation of [3H]alanyl tRNA at 1 mM
T1 sequence (whole entry): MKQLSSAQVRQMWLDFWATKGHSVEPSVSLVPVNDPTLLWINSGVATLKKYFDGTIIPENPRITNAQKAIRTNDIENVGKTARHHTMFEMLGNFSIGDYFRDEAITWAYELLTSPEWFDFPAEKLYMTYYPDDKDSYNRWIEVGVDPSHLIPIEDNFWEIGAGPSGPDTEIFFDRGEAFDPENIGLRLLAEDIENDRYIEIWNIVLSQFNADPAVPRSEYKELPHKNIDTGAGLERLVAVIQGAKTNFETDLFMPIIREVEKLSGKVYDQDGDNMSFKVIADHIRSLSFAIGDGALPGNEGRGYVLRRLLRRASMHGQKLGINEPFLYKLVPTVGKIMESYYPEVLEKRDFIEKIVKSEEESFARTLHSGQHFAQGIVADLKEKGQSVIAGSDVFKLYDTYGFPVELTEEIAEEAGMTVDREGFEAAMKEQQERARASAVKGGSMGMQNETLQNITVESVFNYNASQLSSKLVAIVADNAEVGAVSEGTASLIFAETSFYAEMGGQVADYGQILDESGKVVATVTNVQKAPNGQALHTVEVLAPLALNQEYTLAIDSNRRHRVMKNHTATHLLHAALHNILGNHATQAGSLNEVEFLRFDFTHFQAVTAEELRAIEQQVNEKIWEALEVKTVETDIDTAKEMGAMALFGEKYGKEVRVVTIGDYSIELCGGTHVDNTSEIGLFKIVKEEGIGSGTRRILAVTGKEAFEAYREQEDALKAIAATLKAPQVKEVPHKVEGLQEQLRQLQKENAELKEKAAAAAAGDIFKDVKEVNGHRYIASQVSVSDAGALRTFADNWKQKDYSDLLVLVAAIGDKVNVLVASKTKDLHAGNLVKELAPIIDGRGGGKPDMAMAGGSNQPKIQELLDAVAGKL

[7] = target: T2, Serine--tRNA ligase (Streptococcus pneumoniae serotype 4 (strain ATCC BAA-334 / TIGR4)) (UniProt Q97SG0); test: Inhibition of Streptococcus pneumoniae seryl tRNA synthetase expressed in Escherichia coli BL21 (DE3) assessed as formation of [3H]seryl tRNA at 1 mM
T2 sequence (whole entry): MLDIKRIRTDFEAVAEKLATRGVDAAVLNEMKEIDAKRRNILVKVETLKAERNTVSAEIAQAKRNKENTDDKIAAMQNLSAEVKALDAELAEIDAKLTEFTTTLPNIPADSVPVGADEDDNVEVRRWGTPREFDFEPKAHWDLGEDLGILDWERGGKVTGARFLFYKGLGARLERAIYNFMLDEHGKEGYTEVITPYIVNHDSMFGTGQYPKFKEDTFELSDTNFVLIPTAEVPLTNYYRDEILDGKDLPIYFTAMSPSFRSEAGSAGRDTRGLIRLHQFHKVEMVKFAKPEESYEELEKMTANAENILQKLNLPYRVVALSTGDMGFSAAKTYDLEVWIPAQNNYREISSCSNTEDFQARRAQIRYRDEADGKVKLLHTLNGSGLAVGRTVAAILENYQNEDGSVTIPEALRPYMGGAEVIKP

[8] = target: T1, Alanine--tRNA ligase (Streptococcus pneumoniae serotype 4 (strain ATCC BAA-334 / TIGR4)); test: Inhibition of Streptococcus pneumoniae alanyl tRNA synthetase expressed in Escherichia coli BL21 (DE3) assessed as formation of [3H]alanyl tRNA at 100 uM
[9] = target: T2, Serine--tRNA ligase (Streptococcus pneumoniae serotype 4 (strain ATCC BAA-334 / TIGR4)); test: Inhibition of Streptococcus pneumoniae seryl tRNA synthetase expressed in Escherichia coli BL21 (DE3) assessed as formation of [3H]seryl tRNA at 100 uM

Row | Compound | Activity (Streptococcus pneumoniae [2]) | inhibition (Streptococcus pneumoniae [2]) | other results
1 | CC(N)P(=O)(O)O[C@H]1[C@@H](O)[C@H](n2cnc3c(N)ncnc32)O[C@@H]1CO (stereo partly specified) | – | – | IC50 [1]: Not Active
2 | COC(=O)[C@H](CCCCNP(=O)(OC)C(C)NC(=O)OCc1ccccc1)NC(=O)OC(C)(C)C (stereo partly specified) | inactive | – | –
3 | CC(NC(=O)OCc1ccccc1)P(=O)(O)O[C@H]1C[C@H](n2cnc3c(N)ncnc32)O[C@@H]1CO (stereo partly specified) | – | 0% | –
4 | CCCNP(=O)(OCCOC)C(C)NC(=O)OCc1ccccc1 (stereo unspecified) | inactive | – | –
5 | COCCOP(=O)(NCCCC[C@H](NC(=O)OC(C)(C)C)C(=O)OC)C(C)NC(=O)OCc1ccccc1 (stereo partly specified) | inactive | – | –
6 | CCCCOP(=O)(NCCC)C(C)NC(=O)OCc1ccccc1 (stereo unspecified) | inactive | – | –
7 | CNC(=O)OC[C@H]1O[C@@H](n2cnc3c(N)ncnc32)C[C@@H]1OP(=O)(O)C(C)N (stereo partly specified) | – | 3% | –
8 | Nc1ncnc2c1ncn2[C@H]1C[C@H](OP(=O)(O)O)[C@@H](CO)O1 | – | 15% | –
9 | CC(NC(=O)OCc1ccccc1)P(=O)(O)O[C@H]1C[C@H](n2cnc3c(N)ncnc32)O[C@@H]1CO[Si](C)(C)C(C)(C)C (stereo partly specified) | – | 0% | –
10 | CCCNP(=O)(OC)C(NC(=O)OCc1ccccc1)c1ccccc1 (stereo unspecified) | inactive | – | –
11 | COC(=O)[C@H](CCCCNP(=O)(OC)C(NC(=O)OCc1ccccc1)c1ccccc1)NC(=O)OC(C)(C)C (stereo partly specified) | inactive | – | –
12 | CC(N)P(=O)(O)O[C@@H]1[C@H](O)[C@@H](CO)O[C@H]1n1cnc2c(N)ncnc21 (stereo partly specified) | – | 55% | IC50 ([1]; read-out: IC50): 780 µM
13 | CCCNP(=O)(OC)C(CC)NC(=O)OCc1ccccc1 (stereo unspecified) | inactive | – | –
14 | COc1ccc(C[C@H](N)C(=O)N[C@H]2[C@@H](O)[C@H](n3cnc4c(N(C)C)ncnc43)O[C@@H]2CO)cc1 | – | 0% | –
15 | Nc1ncnc2c1ncn2[C@H]1C[C@H](O)[C@@H](CO)O1 | – | 13% | –
16 | CC(N)P(=O)(O)O[C@H]1C[C@H](n2cnc3c(N)ncnc32)O[C@@H]1CO (stereo partly specified) | – | 95% | IC50 ([1]; read-out: IC50): 100 µM; growth inhibition (GI) (Streptococcus pneumoniae [3]): inactive; Activity (Staphylococcus aureus [4]): inactive; Activity (Staphylococcus aureus [5]): inactive; Activity (Enterococcus faecalis): inactive; Activity (Micrococcus flavus): inactive; inhibition [6]: 22%; inhibition [7]: 28%; inhibition [8]: inactive; inhibition [9]: inactive
17 | CCCNP(=O)(OC)C(C)NC(=O)OCc1ccccc1 (stereo unspecified) | inactive | – | –
18 | CC(NC(=O)OCc1ccccc1)P(=O)(O)O[C@H]1C[C@H](n2cnc3c(NC(=O)c4ccccc4)ncnc32)O[C@@H]1CO[Si](C)(C)C(C)(C)C (stereo partly specified) | – | 0% | –
19 | CC(N)P(=O)(O)O[C@H]1C[C@H](n2cnc3c(N)ncnc32)O[C@@H]1CO[Si](C)(C)C(C)(C)C (stereo partly specified) | – | 0% | –
20 | CCCCOP(=O)(NCCCC[C@H](NC(=O)OC(C)(C)C)C(=O)OC)C(C)NC(=O)OCc1ccccc1 (stereo partly specified) | inactive | – | –
